Experimental data published in ChEMBL document CHEMBL1132303, “Novel pyrimidine and purine derivatives of L-ascorbic acid: synthesis and biological evaluation” (J Med Chem, 1999).

How the values were obtained:
[1] = test system: HEL; experiment: The compound was tested for antiviral activity by measuring the concentration required to reduce plaque formation against cytomegalo virus Davis strain; format: functional, cell-based; settings: Homo sapiens
Method in brief: (§1)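 Plaque reduction in human embryonic lung cells with 20 PFU virus input. EC50 is the concentration that cuts plaque formation by 50%.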

[2] = test system: HeLa; experiment: The compound was tested for growth inhibitory activity against HeLa tumor cell lines; format: functional, cell-based; settings: Homo sapiens
Method in brief: (§2)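 Monolayer cells in DMEM with 10% FBS, 2 mM glutamine, penicillin/streptomycin, 37 °C, 5% CO2, plated at 1.5 × 10^4/mL (HeLa, Hep2, MCF7, MiaPaCa2) or 2 × 10^4/mL (Hef522). MTT read-out, percent growth versus untreated controls. Mean of three parallel samples in three experiments; IC50 reported.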

[3] = test system: HEL; experiment: The compound was tested for antiviral activity by measuring the concentration required to reduce plaque formation against Varicella zoster TK-(deficient) YS/R strain; format: functional, cell-based; settings: Homo sapiens; method in brief: as §1
[4] = test system: HEL; experiment: The compound was tested for antiviral activity by measuring the concentration required to reduce plaque formation against Varicella zoster TK+OKA strain; format: functional, cell-based; settings: Homo sapiens; method in brief: as §1
[5] = test system: Hef522 normal fibroblasts (human); experiment: The compound was tested for growth inhibitory activity against normal fibroblast (Hef522)
[6] = test system: CCRF-CEM; experiment: The compound was tested for growth inhibitory activity against CEM/0 tumor cell lines; format: functional, cell-based; settings: Homo sapiens
[7] = test system: HEp-2; experiment: The compound was tested for growth inhibitory activity against Hep2 tumor cell lines; format: functional, cell-based; settings: Homo sapiens; method in brief: as §2
[8] = test system: HEL; experiment: The compound was tested for antiviral activity by measuring the concentration required to reduce plaque formation against Varicella zoster TK+YS strain; format: functional, cell-based; settings: Homo sapiens; method in brief: as §1
[9] = test system: HEL; experiment: The compound was tested for cytotoxic concentration required to reduce human embryonic lung cell growth by 50%; format: functional, cell-based
Method in brief: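 Human embryonic lung cell growth measured. Value is the concentration reducing cell growth by 50%.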

[10] = test system: L1210; experiment: The compound was tested for growth inhibitory activity against L1210/0 tumor cell lines; format: functional, cell-based; settings: Mus musculus
[11] = test system: HEL; experiment: The compound was tested for antiviral activity by measuring the concentration required to reduce plaque formation against cytomegalo virus AD-169 strain; format: functional, cell-based; settings: Homo sapiens; method in brief: as §1
[12] = test system: MCF7; experiment: The compound was tested for growth inhibitory activity against MCF-7 tumor cell lines; format: functional, cell-based; settings: Homo sapiens; method in brief: as §2
[13] = test system: HEL; experiment: Minimum cytotoxic concentration that causes a microscopically detectable alteration of cell morphology in human embryonic lung cells; format: functional, cell-based
Method in brief: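 Human embryonic lung cells checked under the microscope. Minimum concentration producing a detectable change in cell morphology.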

[14] = test system: MOLT-4; experiment: The compound was tested for growth inhibitory activity against Molt4/C8 tumor cell lines; format: functional, cell-based; settings: Homo sapiens
[15] = test system: FM3A; experiment: The compound was tested for growth inhibitory activity against FM3A/0 tumor cell lines; format: functional, cell-based; settings: Mus musculus
[16] = test system: MIA PaCa-2; experiment: The compound was tested for growth inhibitory activity against MiaPaCa2 tumor cell lines; format: functional, cell-based; settings: Homo sapiens; method in brief: as §2
[17] = test system: HEL; experiment: The compound was tested for antiviral activity by measuring the concentration required to reduce plaque formation against Varicella zoster TK-(deficient) 07/1 strain; format: functional, cell-based; settings: Homo sapiens; method in brief: as §1

Row | SMILES | IC50 [1] [µM] | IC50 [2] [µM] | IC50 [3] [µM] | IC50 [4] [µM] | IC50 [5] [µM] | IC50 [6] [µM] | IC50 [7] [µM] | IC50 [8] [µM] | IC50 [9] [µM] | IC50 [10] [µM] | IC50 [11] [µM] | IC50 [12] [µM] | MCC [13] [µM] | IC50 [14] [µM] | IC50 [15] [µM] | IC50 [16] [µM] | IC50 [17] [µM]
1 | O=C1O/C(=C\Cn2cnc3c(-n4cccc4)ncnc32)C(OCc2ccccc2)=C1OCc1ccccc1 | > 0.5 | 70 | 0.6 | 1.2 | > 100 | 5.8 | > 100 | 1.5 | 4 | 110 | > 0.5 | > 100 | 20 | 3.9 | > 200 | > 100 | 2.8
2 | O=C1O/C(=C\Cn2cc(F)c(=O)[nH]c2=O)C(OCc2ccccc2)=C1OCc1ccccc1 | 3.5 | 40 | 2.7 | 2.6 | 40 | 15.1 | 20 | 3.8 | 9 | 5.1 | 3.5 | 60 | 20 | 10.9 | 3.4 | 40 | 3.5
3 | O=C1O/C(=C\Cn2cc(Br)c(=O)[nH]c2=O)C(OCc2ccccc2)=C1OCc1ccccc1 | > 2 | 30 | 1 | 1.3 | 30 | 3.5 | 90 | > 2 | 3 | 7.5 | > 2 | 40 | 5 | 3.9 | 17.1 | 80 | > 2
4 | O=C1O/C(=C/Cn2cnc3ncnc(Cl)c32)C(OCc2ccccc2)=C1OCc1ccccc1 | > 5 | 30 | 3.8 | 5 | 20 | 4.4 | 60 | > 5 | 20 | 4.1 | > 5 | > 100 | 20 | 6.8 | 11.4 | 40 | > 5
5 | O=C1O/C(=C\Cn2cc(Cl)c(=O)[nH]c2=O)C(OCc2ccccc2)=C1OCc1ccccc1 | > 2 | 40 | 1 | 1.3 | 30 | 6 | 20 | > 2 | 3 | 12.2 | > 2 | 60 | 5 | 6.1 | 16.9 | 40 | > 2
6 | O=C1O/C(=C\Cn2cnc3c(Cl)ncnc32)C(OCc2ccccc2)=C1OCc1ccccc1 | > 5 | 30 | > 5 | > 5 | 50 | 15.9 | 60 | > 5 | 8 | 11.6 | > 5 | 40 | 20 | 14.8 | 16.4 | 60 | > 5
7 | O=C1O/C(=C\Cn2cc(I)c(=O)[nH]c2=O)C(OCc2ccccc2)=C1OCc1ccccc1 | > 2 | 30 | 1 | 1.3 | 40 | 3.3 | 10 | 1.4 | 3 | 7.5 | > 2 | 70 | 5 | 3.9 | 22.6 | 80 | > 2
8 | O=C1O/C(=C\Cn2ccc(=O)[nH]c2=O)C(OCc2ccccc2)=C1OCc1ccccc1 | 3.5 | 50 | 1.8 | 3 | 50 | 13 | 40 | 3.4 | 5 | 12.9 | 3.5 | 20 | 20 | 4.8 | 17.7 | 30 | 3.4
9 | O=C1O/C(=C\Cn2cc(C(F)(F)F)c(=O)[nH]c2=O)C(OCc2ccccc2)=C1OCc1ccccc1 | 0.4 | 20 | 0.3 | 0.3 | 60 | 1.6 | 40 | 0.5 | 1 | 2 | > 0.5 | 40 | 2 | 0.9 | 3.6 | 30 | 0.5
10 | Nc1nc2c(ncn2COCCO)c(=O)[nH]1 [ACYCLOVIR] |  |  | 12 | 0.16 |  |  |  | 0.78 | > 100 |  |  |  | > 50 |  |  |  | 17
11 | O=c1[nH]c(=O)n([C@H]2C[C@H](O)[C@@H](CO)O2)cc1/C=C/Br [BRIVUDINE] |  |  | > 50 | 0.001 |  |  |  | 0.005 | > 100 |  |  |  | > 50 |  |  |  | > 50
12 | Nc1nc2c(ncn2COC(CO)CO)c(=O)[nH]1 [GANCICLOVIR] | 5 |  |  |  |  |  |  |  | > 50 |  | 1 |  | > 50 |  |  |  | 
